Measured values: ChEMBL document CHEMBL4007470, “Discovery of a 2'-fluoro-2'-C-methyl C-nucleotide HCV polymerase inhibitor and a phosphoramidate prodrug with favorable properties” (Bioorg Med Chem Lett, 2017)
pEC50, pIC50: −log10 of the molar value. Converted amounts (≈) assume the structure as drawn.

Experiments:
[1] = Permeability of the compound from basolateral to apical side in human Caco2 cells at 10 uM; type: ADME, cell-based, Caco-2; details: for Papp B→A at 10 µM: Caco-2, read-out: permeability
In short: (§1)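 Caco-2 permeability at 10 μM compound, measured in apical-to-basolateral and basolateral-to-apical directions.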

Hepatitis C virus [2] = assay: Antiviral activity against HCV genotype 1a infected in human HuH7 cells by luciferase reporter gene assay; type: functional, cell-based, Hepacivirus hominis, subtype 1a
[3] = Half life in hamster intestinal S9 fractions at 2 uM by LC-MS/MS analysis; type: ADME, Intestine; details: cricetinae; for half-life at 2 µM: intestinal S9 fractions; for t1/2: s9, 2 µM, 2 µM
[4] = Half life in human intestinal S9 fractions at 2 uM by LC-MS/MS analysis; type: ADME, Intestine
In short: (§2)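 Compound at 2 μM incubated with S9 fractions at 37 °C for 90 min with NADPH and UDPGA. Quenched with aqueous acetonitrile/methanol containing internal standard and analysed by LC-MS/MS. Half-life from an exponential fit assuming first-order kinetics. Hepatic extraction predicted from half-life using the well-stirred model.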

Hepatitis C virus [5] = assay: Antiviral activity against HCV genotype 1b infected in human HuH7 cells by luciferase reporter gene assay; type: functional, cell-based, Hepacivirus hominis
In short: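 Luciferase-reporter genotype 1b subgenomic replicon in Huh-7 cells; EC50 is concentration giving 50% inhibition. Values are averages of at least three repeats.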

[6] = Hepatic extraction in hamster liver S9 fractions at 2 uM by LC-MS/MS analysis; type: ADME; details: cricetinae; for hepatic extraction ratio at 2 µM: liver S9 fractions, read-out: ERH; in short: as §2
[7] = (§3) Half life in human plasma at 2 uM by LC-MS/MS analysis; type: ADME, cell-free
In short: (§4)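 Compound at 2 μM incubated in plasma at 37 °C for up to 4 h. Aliquots quenched with 9 volumes of acetonitrile containing internal standard, then centrifuged. Supernatant analysed by LC-MS/MS.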

[8] = Permeability of the compound from apical to basolateral side in human Caco2 cells at 10 uM; type: ADME, cell-based, Caco-2; details: for Papp A→B at 10 µM: Caco-2, read-out: permeability; in short: as §1
[9] = Solubility of the compound in pH 7.4 solution; type: physicochemical
In short: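 Solubility measured at pH 7.4 using amorphous material.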

[10] = Half life in hamster plasma at 2 uM by LC-MS/MS analysis; type: ADME, cell-free; details: cricetinae; for t1/2: 2 µM; in short: as §4
[11] = Prodrug activation in Syrian golden hamster liver assessed as triphosphate metabolite formation at 5 mg equivalents/kg, po after 1 hr by LC-MS/MS analysis; type: ADME, organism-based, Mesocricetus auratus; details: in vivo
In short: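 Golden Syrian hamsters (groups of 12) dosed orally at 5 mg-eq/kg in EtOH/PEG400/water buffered with 50 mM pH 4 citrate. Livers harvested under isoflurane at 1 h and extracted in cold KOH/EDTA/70% MeOH with Cl-ATP. Triphosphate measured by LC/MS/MS, with endogenous ATP checked for sample stability.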

Plasma [12] = assay: Stability in rat plasma at 2 uM up to 4 hrs by LC-MS/MS analysis; type: ADME, cell-free; in short: as §4
[13] = (§5) Hepatic extraction in human liver S9 fractions at 2 uM by LC-MS/MS analysis; type: ADME; details: liver S9 fractions, read-out: ERH; in short: as §2
Hepatitis C virus [14] = assay: Antiviral activity against HCV genotype 4a infected in human HuH7 cells by luciferase reporter gene assay; type: functional, cell-based, Hepacivirus hominis
[15] = Inhibition of human RNA polymerase-2
[16] = Fraction absorbed in Beagle dog at 5 mg/kg, po; type: ADME, organism-based, Canis lupus familiaris; details: in vivo, read-out: Fabs
In short: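 Male beagle dogs dosed orally at 5 mg/kg. Fraction absorbed determined by portal vein sampling.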

Plasma [17] = assay: as §3; type: ADME, cell-free; details: 2 µM; in short: as §4
Liver = assay: as §5; type: ADME; details: s9, 2 µM, 2 µM; in short: as §2
[18] = Inhibition of human DNA polymerase-alpha
[19] = test system: RNA-directed RNA polymerase (Hepacivirus hominis), O39930 [UNDEFINED MUTATION]; assay: Inhibition of HCV genotype 1b wild-type NS5B RNA dependent RNA polymerase S282T mutant relative to control; details: Hepatitis C virus subtype 1b
[20] = Inhibition of HCV genotype 1b wild-type NS5B RNA dependent RNA polymerase; set-up: species or system Hepatitis C virus subtype 1b
[21] = Hepatitis C virus, subtype 1a, Huh-7
[22] = Hepatitis C virus, genotype 1b, Huh-7
[23] = Hepatitis C virus, genotype 4a, Huh-7

| Structure (SMILES) | pEC50 (Hepatitis C virus [2]; [21]) | half-life at 2 µM [3] [min] | half-life at 2 µM [4] [min] | pEC50 (Hepatitis C virus [5]; [22]) | hepatic extraction ratio at 2 µM [6] | half-life at 2 µM [7] [min] | half-life at 2 µM [10] [min] | hepatic extraction ratio at 2 µM [13] | pEC50 (Hepatitis C virus [14]; [23]) | further results |
| --- | --- | --- | --- | --- | --- | --- | --- | --- | --- | --- |
| CC(C)OC(=O)C(C)(C)NP(=O)(OC[C@H]1O[C@@H](c2ccc3c(N)ncnn23)[C@](C)(F)[C@@H]1O)Oc1ccccc1 (stereo partly specified) | 5.30 | 106 | > 789 | 4.38 | 0.86 | 155 | 124 | 0.65 | 5.96 | Papp B→A at 10 µM [1]: 17.6 ×10⁻⁶ cm/s; Papp A→B at 10 µM [8]: 4.2 ×10⁻⁶ cm/s; solubility [9]: 657 µg/mL (≈ 1160 µM); liver triphosphate concentration [11]: 1.29 µM; Stability (Plasma [12]): Unstable |
| CC(C)OC(=O)[C@@H](C)NP(=O)(OC[C@H]1O[C@@H](c2cnc3c(N)ncnn23)[C@](C)(F)[C@@H]1O)Oc1ccccc1 (stereo partly specified) | < 4.06 | 415 | > 789 | < 4.06 | 0.85 | 380 | 673 | 0.17 | 4.24 |  |
| CC[C@H](C)[C@@H]1NC(=O)CNC(=O)[C@@H]2Cc3c([nH]c4cc(O)ccc34)[S+]([O-])C[C@@H](NC(=O)CNC1=O)C(=O)N[C@@H](CC(N)=O)C(=O)N1C[C@H](O)C[C@H]1C(=O)NC([C@@H](C)[C@@H](O)CO)C(=O)N2 (stereo partly specified) |  |  |  |  |  |  |  |  |  | pIC50 [15]: 8.62 |
| CC(C)OC(=O)[C@H](C)N[P@@](=O)(O)OC[C@H]1O[C@@](C#N)(c2ccc3c(N)ncnn23)[C@](C)(O)[C@@H]1O |  |  |  |  |  |  |  |  |  | Papp B→A at 10 µM [1]: 8.9 ×10⁻⁶ cm/s; Papp A→B at 10 µM [8]: 0.2 ×10⁻⁶ cm/s; solubility [9]: 306 µg/mL (≈ 614 µM); liver triphosphate concentration [11]: 0.53 µM; Stability (Plasma [12]): Unstable; Fa [16]: 10% |
| CC(C)OC(=O)C1(NP(=O)(OC[C@H]2O[C@@H](c3cnc4c(N)ncnn34)[C@](C)(F)[C@@H]2O)Oc2ccccc2)CCC1 (stereo in doubt; 54) |  |  |  |  |  |  |  |  |  | permeability ([1]; caco-2, 10 µM, 10 µM): 9.2 ×10⁻⁶ cm/s; pEC50 (Hepatitis C virus [2]): 5.14; t1/2 [3]: 18 min; pEC50 (Hepatitis C virus [5]): 4.51; ERH ([6]; s9, 2 µM, 2 µM): 96%; t1/2 (Plasma [17]): > 789 min; permeability ([8]; caco-2, 10 µM, 10 µM): 1.3 ×10⁻⁶ cm/s; t1/2 [10]: 430 min; ERH (Liver): 78%; pEC50 (Hepatitis C virus [14]): 6.13 |
| CCOC(=O)[C@@H](C)NP(=O)(OC[C@H]1O[C@@H](c2cnc3c(N)ncnn23)[C@](C)(F)[C@@H]1O)Oc1ccccc1 (stereo partly specified) | 4.83 | 192 | > 789 | 4.58 | 0.84 | 683 | 316 | 0.28 | 5.24 |  |
| CCOC(=O)C(C)(C)NP(=O)(OC[C@H]1O[C@@H](c2cnc3c(N)ncnn23)[C@](C)(F)[C@@H]1O)Oc1ccccc1 (stereo partly specified) | 6.23 | 100 | 129 | 6.10 | 0.83 | 461 | 498 | 0.62 | 6.82 |  |
| CC(C)OC(=O)[C@H](C)N[P@](=O)(OC[C@H]1O[C@@H](c2cnc3c(N)ncnn23)[C@](C)(F)[C@@H]1O)Oc1ccccc1 | 6.29 | 11 | 590 | 6.17 | 0.97 | > 789 | > 789 | 0.65 | 6.96 | Papp B→A at 10 µM [1]: 16.6 ×10⁻⁶ cm/s; Papp A→B at 10 µM [8]: 0.94 ×10⁻⁶ cm/s; solubility [9]: 642 µg/mL (≈ 1160 µM); liver triphosphate concentration [11]: 0.34 µM; Stability (Plasma [12]): Unstable |
| C[C@@]1(CO)[C@H](O)CC[C@@]2(C)[C@H]1CC[C@H]1C[C@@H]3C[C@@]12CC[C@]3(O)CO [APHIDICOLIN] |  |  |  |  |  |  |  |  |  | pIC50 [18]: 5.14 |
| C[C@@]1(O)[C@H](O)[C@@H](COP(=O)(O)OP(=O)(O)OP(=O)(O)O)O[C@H]1c1ccc2c(N)ncnn12 |  |  |  | < 4.05 |  |  |  |  |  | fold change (FC) [19]: > 30; pIC50 [20]: 6.54 |
| CCOC(=O)C1(NP(=O)(OC[C@H]2O[C@@H](c3cnc4c(N)ncnn34)[C@](C)(F)[C@@H]2O)Oc2ccccc2)CCC1 (stereo partly specified) | 6.48 | 70 | 175 | 6.18 | 0.91 | 668 | 420 | 0.88 | 6.85 |  |
| C[C@@]1(F)[C@H](O)[C@@H](COP(=O)(O)OP(=O)(O)OP(=O)(O)O)O[C@H]1c1ccc2c(N)ncnn12 |  |  |  | < 4.05 |  |  |  |  |  | fold change (FC) [19]: 2.8; pIC50 [20]: 7.34 |
| C[C@@]1(F)[C@H](O)[C@@H](COP(=O)(O)OP(=O)(O)OP(=O)(O)O)O[C@@]1(C#N)c1ccc2c(N)ncnn12 [GS-441326] |  |  |  | < 4.05 |  |  |  |  |  | fold change (FC) [19]: 6; pIC50 [20]: 6.38 |
| CC(C)OC(=O)C1(NP(=O)(OC[C@H]2O[C@@H](c3cnc4c(N)ncnn34)[C@](C)(F)[C@@H]2O)Oc2ccccc2)CCC1 (stereo in doubt; 37) |  |  | > 789 |  | 0.93 | 534 |  | 0.79 | 6.42 | Papp B→A at 10 µM [1]: 9.7 ×10⁻⁶ cm/s; pEC50 (Hepatitis C virus [2]): 5.64; t1/2 [3]: 48 min; pEC50 (Hepatitis C virus [5]): 4.73; Papp A→B at 10 µM [8]: 2.4 ×10⁻⁶ cm/s; solubility [9]: 538 µg/mL (≈ 930 µM); t1/2 [10]: > 789 min; liver triphosphate concentration [11]: 1.89 µM; Stability (Plasma [12]): Unstable; Fa [16]: > 70% |
